Data set [1] is described as follows: Lipophilicity, log D of the compound at pH 7.4 by shake-flask method. Particulars: buffer. It counts as physicochemical.
Data set [2] deals with T1, Myeloperoxidase (Homo sapiens) (UniProt P05164).
T1 sequence (whole entry): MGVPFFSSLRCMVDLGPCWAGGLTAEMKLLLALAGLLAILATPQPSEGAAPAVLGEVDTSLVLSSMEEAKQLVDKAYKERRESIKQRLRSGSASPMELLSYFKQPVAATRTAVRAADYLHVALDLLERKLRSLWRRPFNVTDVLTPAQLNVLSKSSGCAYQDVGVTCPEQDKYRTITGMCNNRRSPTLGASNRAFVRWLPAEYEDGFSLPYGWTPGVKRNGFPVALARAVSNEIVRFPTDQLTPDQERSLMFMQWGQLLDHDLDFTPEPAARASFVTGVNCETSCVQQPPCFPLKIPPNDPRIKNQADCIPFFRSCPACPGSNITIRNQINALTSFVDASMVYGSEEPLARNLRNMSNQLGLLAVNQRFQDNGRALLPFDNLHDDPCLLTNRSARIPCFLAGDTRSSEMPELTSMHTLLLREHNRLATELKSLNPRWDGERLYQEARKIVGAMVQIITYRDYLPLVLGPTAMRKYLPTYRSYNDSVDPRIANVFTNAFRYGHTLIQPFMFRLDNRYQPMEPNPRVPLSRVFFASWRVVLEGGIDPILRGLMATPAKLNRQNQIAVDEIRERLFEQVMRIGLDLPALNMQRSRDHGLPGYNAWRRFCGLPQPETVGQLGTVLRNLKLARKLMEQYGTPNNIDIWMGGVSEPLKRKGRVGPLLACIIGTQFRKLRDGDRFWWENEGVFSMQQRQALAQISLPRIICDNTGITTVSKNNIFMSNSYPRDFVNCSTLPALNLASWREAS
Briefly: (§1) Inhibition of peroxidase activity of MPO isolated from human polynuclear leukocytes using Amplex Red as substrate assessed as formation of resorufin measured every 20 secs by spectrophotometric analysis.

Data set [3] is described as follows: Apparent permeability across RRCK cells. It is filed as ADME, cell-based, Canis lupus familiaris, MDCKII-LE. Conditions: dog, MDCK. In short, it runs like this:
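Passive permeability measured in Ralph−Russ canine kidney (RRCK) cells, a low-transporter line isolated from Madin−Darby canine kidney cells; reported as P_app (10⁻⁶ cm/s).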

The subject of a further data set is Liver microsome. Briefly: Intrinsic apparent clearance in human liver microsomes. It counts as ADME. In short, it runs like this: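 Stability incubations in NADPH-supplemented human liver microsomes or cryopreserved human hepatocytes. Total apparent intrinsic clearance scaled from the in vitro half-life; microsomes reported per mg protein, hepatocytes per 10⁶ cells.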
(In general: Liver microsomes are a subcellular fraction often used to study metabolism.)

Data set [4] in a line: Volume of distribution at steady state in Wistar rat at 1 mg/kg, iv and 3 or 5 mg/kg, po. It counts as ADME, organism-based. Particulars: in vivo, read-out: Vdss. In short, it runs like this: (§2)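 Male mice, rats, dogs and cynomolgus monkeys, fasted overnight, fed after dosing. Intravenous dose 1 mg/kg in saline or 12% sulfobutyl ether β-cyclodextrin; oral arm 3 or 5 mg/kg in 0.5% methylcellulose. Steady-state volume derived from plasma concentration−time data; mean ± SD for n = 3, individual values for n = 2.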

Data set [5] is described as follows: Volume of distribution at steady state in Beagle dog at 1 mg/kg, iv and 3 or 5 mg/kg, po. It counts as ADME, organism-based, Canis lupus familiaris. Conditions: in vivo, read-out: Vdss. A digest of the protocol: as §2
A short description of data set [6]: Elimination half life in Wistar rat at 1 mg/kg, iv and 3 or 5 mg/kg, po. Particulars: in vivo, read-out: beta t1/2 (converted). It is filed as ADME, organism-based. In short, it runs like this:
(§3)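 Male CD-1 mice (25−35 g), cannulated Wistar-Han rats (250 g), beagle dogs (12 kg) and cynomolgus monkeys (7 kg), fasted overnight and fed 1.0 or 2.0 h after dosing. iv 1 mg/kg in saline or 12% sulfobutyl ether β-cyclodextrin; po 3 or 5 mg/kg in 0.5% methylcellulose. Parameters calculated from plasma concentration−time data; mean ± SD for n = 3, individual values for n = 2.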

Data set [7] in a line: Elimination half life in Beagle dog at 1 mg/kg, iv and 3 or 5 mg/kg, po. Particulars: in vivo, read-out: beta t1/2 (converted). It counts as ADME, organism-based, Canis lupus familiaris. A digest of the protocol:
as §3

The nature of data set [8]: Tmax in Wistar rat at 3 or 5 mg/kg, po. It counts as ADME, organism-based. Conditions: in vivo. A digest of the protocol: (§4)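 Male animals (CD-1 mice 25−35 g, cannulated Wistar-Han rats 250 g, beagle dogs 12 kg, cynomolgus monkeys 7 kg), fasted overnight and fed 1.0 or 2.0 h after dosing, water ad libitum. Oral dose 3 or 5 mg/kg in 0.5% methylcellulose. Parameters calculated from plasma concentration−time data; mean ± SD for n = 3, individual values for n = 2.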

Data set [9] can be described thus: Tmax in Beagle dog at 3 or 5 mg/kg, po. Conditions: in vivo. It is filed as ADME, organism-based, Canis lupus familiaris. In short, it runs like this: as §4
The nature of data set [10]: Oral bioavailability in Wistar rat at 3 or 5 mg/kg. It counts as ADME, organism-based. Conditions: in vivo. In short, it runs like this:
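Male CD-1 mice, Wistar-Han rats, beagle dogs and cynomolgus monkeys, fasted overnight and fed after dosing. Given po at 3 or 5 mg/kg in 0.5% methylcellulose, with an iv reference dose of 1 mg/kg. Bioavailability derived from plasma concentration−time data; mean ± SD (n = 3) or individual values (n = 2).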

Data set [11] deals with T2, Myeloperoxidase (Homo sapiens, UniProt P05164).
T2 sequence (P05164 whole entry): T1 sequence (whole entry)
The data set is described as §1.

For data set [12], the target named is T1, Myeloperoxidase (Homo sapiens). The data set is described as follows: Inhibition of peroxidase activity of MPO isolated from human polynuclear leukocytes using Amplex Red as substrate assessed as formation of resorufin by measuring ratio of Kinact to Ki measured every 20 secs by spectrophotometric analysis. In short, it runs like this: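 Enzyme purified from human polynuclear leukocytes. Buffer: 50 mM sodium phosphate pH 7.4, 150 mM NaCl, 1 mM DTPA, 2 μM H2O2, 30 μM Amplex Red, inhibitor or DMSO. Resorufin fluorescence (ex 530/em 580) read every 20 s at room temperature. Progress curves fitted for kobs at each concentration. kinact/KI derived from the kobs versus [I] fit or slope. Geometric mean of at least two experiments.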

The target of data set [13] is T2, Myeloperoxidase. The data set is described as follows: Irreversible inhibition of MPO in LPS-stimulated human whole blood after 4 hrs by Amplex Red/H2O2-based fluorescence plate reader analysis. In short, it runs like this:
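Heparinized whole blood from healthy human volunteers, stimulated with bacterial LPS and incubated with compound for 4 h. MPO captured on anti-MPO antibody plates and washed; residual activity measured with Amplex Red and H₂O₂. IC₅₀ reported as geometric mean [90% CI].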

Some results are limits rather than exact numbers.

Usually logD stands for lipophilicity at a set pH, counting ionised and neutral species. A high value points to higher lipophilicity. The Papp is a coefficient for how fast a substance crosses the barrier. By Tmax is commonly meant the time from dosing to the highest level. Broadly, the bioavailability is the share of a dose that reaches the circulation, judged against a reference dose that is usually intravenous. As for `COc1ccc(Cl)cc1-c1cc(=O)[nH]c(=S)n1CC(N)=O` [PF-06282999], the logD in data set [1] worked out at 0.81. The pKinact in data set [2] came to 2.43. Further, in data set [3], the Papp was 1.6 ×10⁻⁶ cm/s. Further, in the data set on Liver microsome, the CLH(app) was under 8 µL/min/mg. In addition, the values for the Vd in data set [4] and in data set [5] were 2.13 L/kg and 0.54 L/kg, respectively. Moreover, the half-life in data set [6] is 45 min; in data set [7], 132 min. Moreover, the Tmax in data set [8] came to 46.8 min; in data set [9] it was 42 min. In [10], this molecule registered a bioavailability of 86%.
In general, Ki refers to the equilibrium dissociation constant of an inhibitor or competing ligand from its target. In general, IC50 refers to the concentration that inhibits the measured activity by half. On to `COc1ccc(-c2cc(=O)[nH]c(=S)n2CCO)c(OC)c1`, for which the logD in [1] is 1.1. In data set [2], the pKinact was determined as 2.34. Further, the Ki on Myeloperoxidase [11] was 151 nM. The log(ratio) in data set [12] was 4.47. On Myeloperoxidase [13], this molecule yielded an IC50 of 2000 nM. The apparent permeability coefficient (Papp) in data set [3] was 13 ×10⁻⁶ cm/s. Besides, in the data set with Liver microsome, the CLH(app) was under 8 µL/min/mg. For the same molecule, the figures for the Vd in data set [4] and in [5] were 0.82 L/kg and 1.33 L/kg, respectively. For the same molecule, the figures for the half-life in data set [6] and in data set [7] were 15 min and 318 min, respectively. For the same molecule, the Tmax in data set [8] is 78 min; in [9] it was 70.2 min. Also, the bioavailability in data set [10] was determined as 8%.
Molecule `COc1ccc(-c2cc(=O)[nH]c(=S)n2CC(N)=O)c(OC)c1` showed a logD in data set [1] of 0.59. The pKinact in data set [2] was 2.41. On Myeloperoxidase [11], the Ki was 372 nM. For the same molecule, the log(ratio) in data set [12] was found to be 4.03. At Myeloperoxidase [13], this molecule yielded an IC50 of 2600 nM. The apparent permeability coefficient (Papp) in data set [3] amounted to 0.8 ×10⁻⁶ cm/s. For the same molecule, the CLH(app) with Liver microsome is under 8 µL/min/mg. Also, the Vd in data set [4] worked out at 1.23 L/kg; in data set [5], 0.3 L/kg. In addition, the half-life in data set [6] is 45.6 min; in data set [7], 204 min. Moreover, the time of peak concentration (Tmax) in [8] turned out to be 30 min; in data set [9] it was 90 min. Also, in data set [10], the bioavailability was 76%.
Molecule `COc1ccc(OC)c(-c2cc(=O)[nH]c(=S)n2CC(N)=O)c1` had a log distribution coefficient (logD) in data set [1] of 0.34. In addition, the pKinact in data set [2] was 2.38. In addition, at Myeloperoxidase [11], the inhibitory constant (Ki) was 347 nM. Also, in data set [12], the log(ratio) stood at 4.09. The same molecule registered an IC50 against Myeloperoxidase [13] of 1500 nM. Moreover, in data set [3], the Papp came out at 1.1 ×10⁻⁶ cm/s. Further, the CLH(app) with Liver microsome is under 8 µL/min/mg. In addition, the values for the Vd in data set [4] and in data set [5] were 0.83 L/kg and 1.03 L/kg, respectively. Further, the half-life in data set [6] was 22.8 min; in data set [7], 168 min. Also, the time to peak (Tmax) was 40.2 min in data set [8] and 37.8 min in [9]. This molecule also yielded a bioavailability in data set [10] of 61%.
In data set [1], `COc1ccc(-c2cc(=O)[nH]c(=S)n2CCN)c(OC)c1` displayed a logD of -0.17. For the same molecule, in [2], the pKinact came to 2.61. Also, the inhibition constant Ki at Myeloperoxidase [11] was 174 nM. Moreover, in data set [12], the log(ratio) is 4.13. The molecule further gave an IC50 at Myeloperoxidase [13] of 500 nM. For the same molecule, the apparent permeability (Papp) in [3] was determined as 3.5 ×10⁻⁶ cm/s. In addition, the CLH(app) with Liver microsome was 8.8 µL/min/mg. Also, the Vd in data set [4] worked out at 3.71 L/kg; in data set [5], 3.66 L/kg. The half-life in data set [6] was 66 min; in data set [7] it was 342 min. The figures for the Tmax in data set [8] and in data set [9] were 22.8 min and 78 min, respectively. In data set [10], the bioavailability came to 91%.

The values are drawn from ChEMBL document CHEMBL3632461 (J Med Chem, 2015).
